Series [1] can be described thus: Stability of the compound at pH 6.5 to 8.5 after 30 mins by UV spectrophotometry. It is filed as physicochemical. As to conditions: buffer, pH 6.5, 0.5 h. Put shortly: (§1)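 Stability followed by UV spectrometry across pH 6.5–8.5 and temperatures 30–80 °C.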
Series [2] in a line: Stability of the compound at 30 to 80 degC after 30 mins by UV spectrophotometry. It is filed as physicochemical. The note with it: 0.5 h. In a few lines:
as §1

The nature of series [3]: Solubility of the compound in phosphate buffer at pH 7.5 after 20 hrs by UV spectrophotometry. It is filed as physicochemical. In a few lines:
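Phosphate buffer pH 7.5 added to solid; suspension sonicated 10 min, then shaken at room temperature for 20 h and centrifuged. Supernatant concentration read by UV absorbance against a regression calibration curve (278 and 340 nm).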

Series [4] in a line: Octanol-water partition coefficient, log P of the compound after 24 hrs by UV-Vis spectrophotometry. Format: physicochemical.
Series [5] deals with Candida. In words: Antifungal activity against Candida mycoderma after 24 hrs by twofold broth dilution method. It is filed as functional. Put shortly:
(§2)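 MIC by NCCLS-recommended twofold broth microdilution, run in triplicate. Strains: B. subtilis ATCC6633, E. coli DH52, M. luteus ATCC4698, P. vulgaris ATCC6896, S. dysenteriae, S. aureus ATCC25923, MRSA N315, C. albicans ATCC76615, C. mycoderma. References were chloromycin, norfloxacin and berberine for bacteria, and fluconazole for fungi.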

Series [6] has as its system Proteus vulgaris. The experiment in a line: Antibacterial activity against Proteus vulgaris after 24 hrs by twofold broth dilution method. It is filed as functional. Put shortly: as §2
On the technique in general: In broth dilution the organism is exposed to a series of concentrations in liquid medium.

Series [7] relates to Candida albicans. In words: Antifungal activity against Candida albicans after 24 hrs by twofold broth dilution method. It is filed as functional. Put shortly:
as §2

Series [8] has as its system Pseudomonas aeruginosa. In words: Antibacterial activity against Pseudomonas aeruginosa after 24 hrs by twofold broth dilution method. It is filed as functional. In a few lines: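 Twofold broth dilution in 96-well microplates following NCCLS guidance; MIC read as the endpoint; tests run in triplicate.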
The test system of series [9] is Shigella dysenteriae. The experiment in a line: Antibacterial activity against Shigella dysenteriae after 24 hrs by twofold broth dilution method. Format: functional. Put shortly:
as §2

Series [10] relates to Escherichia coli. The experiment in a line: Antibacterial activity against Escherichia coli DH52 after 24 hrs by twofold broth dilution method. Format: functional. The note with it: DH52, 24 h. In a few lines:
as §2

In series [11] the test system is Micrococcus luteus. The experiment in a line: Antibacterial activity against Micrococcus luteus ATCC 4698 after 24 hrs by twofold broth dilution method. As to conditions: ATCC 4698, 24 h. Format: functional. Put shortly:
as §2

The test system of series [12] is Bacillus subtilis. In words: Antibacterial activity against Bacillus subtilis after 24 hrs by twofold broth dilution method. Format: functional. Put shortly: as §2
In series [13] the test system is Staphylococcus aureus. The experiment in a line: Antibacterial activity against Staphylococcus aureus ATCC 25923 after 24 hrs by twofold broth dilution method. Format: functional. As to conditions: ATCC 25923, 24 h. Put shortly:
as §2

In series [14] the test system is Staphylococcus aureus. The experiment in a line: Antibacterial activity against methicillin-resistant Staphylococcus aureus N315 after 24 hrs by twofold broth dilution method. It is filed as functional. As to conditions: N315, 24 h. Put shortly:
as §2

For the compound `COc1ccc2cc3[n+](cc2c1OCCN(CCn1c([N+](=O)[O-])cnc1C)Cc1ccc(F)cc1F)CCc1cc2c(cc1-3)OCO2.[Cl-]`, the Stability result in series [1] and in [2] was “Stable” throughout. In addition, the solubility (as a rule, the dissolved amount per volume that the medium holds) at 20 h in series [3] worked out at 60.6 µg/mL. The logP (in general, the decadic logarithm of the partition coefficient of the neutral form, usually between octanol and water) at 24 h in [4] is -0.34. In addition, the MIC (commonly the lowest concentration found to suppress growth) in [5] came to 128 µg/mL; in [6], 64 µg/mL; in series [7], 64 µg/mL; in series [8], 128 µg/mL; in series [9] it was 256 µg/mL; in series [10], 128 µg/mL. Besides, the MIC came out at 128 µg/mL in [11], 64 µg/mL in series [12], 16 µg/mL in series [13] and 16 µg/mL in [14].

Turning to `COc1ccc2cc3[n+](cc2c1OCCN(CCn1cnc([N+](=O)[O-])c1)Cc1ccc(F)cc1F)CCc1cc2c(cc1-3)OCO2.[Cl-]`, the Stability entry in [1] and in series [2] was “Stable” throughout. In series [3], this compound displayed a solubility at 20 h of 94 µg/mL. Also, the logP at 24 h in [4] came to 0.5. Besides, the MIC in [5] came out at 8 µg/mL; in series [6], 16 µg/mL; in series [7], 16 µg/mL; in series [8] it was 16 µg/mL; in series [9], 4 µg/mL; in series [10], 16 µg/mL. The MIC was found to be 16 µg/mL in [11], 32 µg/mL in series [12], 16 µg/mL in [13] and 32 µg/mL in series [14].

Turning to `COc1ccc2cc3[n+](cc2c1OCCN(CCn1cnc([N+](=O)[O-])c1)Cc1ccc(Cl)c(Cl)c1)CCc1cc2c(cc1-3)OCO2.[Cl-]`, the Stability entry in series [1] and in [2] was “Stable” in each case. The solubility at 20 h in series [3] amounted to 88.5 µg/mL. This compound also returned a logP at 24 h in series [4] of 0.53. The MIC in [5] was found to be 64 µg/mL; in [6], 16 µg/mL; in [7], 16 µg/mL; in [8] it was 16 µg/mL; in [9] it was 4 µg/mL; in [10], 16 µg/mL. In addition, the MIC in series [11] is 16 µg/mL; in series [12], 32 µg/mL; in series [13] it was 16 µg/mL; in series [14], 64 µg/mL.

For `COc1ccc2cc3[n+](cc2c1OCCN(CCn1cnc([N+](=O)[O-])c1)Cc1ccccc1Cl)CCc1cc2c(cc1-3)OCO2.[Cl-]`, the Stability entry in series [1] and in series [2] was “Stable” throughout. The compound further yielded a solubility at 20 h in series [3] of 95.1 µg/mL. The logP at 24 h in series [4] is 0.51. Moreover, the MIC in [5] was determined as 128 µg/mL; in series [6] it was 64 µg/mL; in [7], 8 µg/mL; in [8], 16 µg/mL; in series [9], 16 µg/mL; in series [10], 16 µg/mL. For the same compound, the MIC in series [11] came to 16 µg/mL; in series [12] it was 4 µg/mL; in series [13], 4 µg/mL; in series [14], 16 µg/mL.

For `COc1ccc2cc3[n+](cc2c1OCCN(CCn1cnc([N+](=O)[O-])c1)Cc1cccc(Cl)c1)CCc1cc2c(cc1-3)OCO2.[Cl-]`, the Stability result in series [1] and in series [2] was “Stable” throughout. Also, in series [3], the concentration in solution (solubility at 20 h) was 50.8 µg/mL. In [4], this compound returned a logP at 24 h of 0.57. Moreover, the MIC in series [5] stood at 32 µg/mL; in [6], 64 µg/mL; in series [7] it was 16 µg/mL; in series [8], 64 µg/mL; in series [9] it was 256 µg/mL; in [10], 32 µg/mL. For the same compound, the MIC in series [11] was determined as 64 µg/mL; in series [12], 32 µg/mL; in series [13], 8 µg/mL; in [14], 32 µg/mL.
